What was measured:
Format in all cases: toxicity, cell-based
Fibroblast = test: Multiplex assay against human fibroblast
How it was run: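 Four dyes were applied at seeding to live cells: Hoechst33342, BioTracker Green Microtubule Cytoskeleton Dye, MitoTracker Red and Annexin V Alexa Fluor 680. Imaging after compound addition used a CQ1 microscope at 37°C and 5% CO2. CellPathfinder machine-learning gating then sorted cells into Hoechst high-intensity objects or normal cells, normal cells into healthy, pyknosed or fragmented nuclei, and pyknosed cells into mitotic or apoptotic, with tubulin, mitochondrial-mass and membrane-permeability phenotypes given as per cents of healthy-nucleus cells.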

U2OS = test: Incucyte cell viability with U2OS; settings: human, 10 µM, compound concentration 10 uM; further: filed as whole numbers so only -1 and 0 and 1 occur
HEK-293T = test: Incucyte cell viability with HEK293T; settings: human, 10 µM, compound concentration 10 uM; further: filed as whole numbers so only -1 and 0 and 1 occur
[1] = 12 h, 1 µM, compound concentration 1 uM, replicate 1
[2] = 12 h, 1 µM, compound concentration 1 uM, replicate 2
[3] = 12 h, 10 µM, compound concentration 10 uM, replicate 1
[4] = 12 h, 10 µM, compound concentration 10 uM, replicate 2
[5] = 24 h, 1 µM, compound concentration 1 uM, replicate 1
[6] = 24 h, 1 µM, compound concentration 1 uM, replicate 2
[7] = 24 h, 10 µM, compound concentration 10 uM, replicate 1
[8] = 24 h, 10 µM, compound concentration 10 uM, replicate 2
[9] = 48 h, 1 µM, compound concentration 1 uM, replicate 1
[10] = 48 h, 1 µM, compound concentration 1 uM, replicate 2
[11] = 48 h, 10 µM, compound concentration 10 uM, replicate 1
[12] = 48 h, 10 µM, compound concentration 10 uM, replicate 2
[13] = 6 h, replicate number 1, timepoint 6 hours
[14] = 12 h, replicate number 1, timepoint 12 hours
[15] = 18 h, replicate number 1, timepoint 18 hours
[16] = 24 h, replicate number 1, timepoint 24 hours

N#Cc1cccc(C(=O)Nc2cc(-c3ccccc3)nn2-c2ccccc2)c1
Population Apoptotic (%) (Fibroblast; [1]): 66% | Population Fragmented Nuclei (%) (Fibroblast; [1]): 21% | Population Healthy Nuclei (%) (Fibroblast; [1]): 48% | Population Hoechst High Intensity Objects (%) (Fibroblast; [1]): 11% | Population Membrane Permeable-Phenotype (%) (Fibroblast; [1]): 22% | Population Mitochondria Different-Phenotype (%) (Fibroblast; [1]): 6% | Population Mitotic Cells (%) (Fibroblast; [1]): 34% | Population Normal (%) (Fibroblast; [1]): 88% | Population Pyknosed Nuclei (%) (Fibroblast; [1]): 30% | Population Tubulin-Different-Phenotype (%) (Fibroblast; [1]): 48% | Total Cell Count (Fibroblast; [1]): 186 | Population Apoptotic (%) (Fibroblast; [2]): 16% | Population Fragmented Nuclei (%) (Fibroblast; [2]): 5% | Population Healthy Nuclei (%) (Fibroblast; [2]): 84% | Population Hoechst High Intensity Objects (%) (Fibroblast; [2]): 3% | Population Membrane Permeable-Phenotype (%) (Fibroblast; [2]): 6% | Population Mitochondria Different-Phenotype (%) (Fibroblast; [2]): 8% | Population Mitotic Cells (%) (Fibroblast; [2]): 83% | Population Normal (%) (Fibroblast; [2]): 96% | Population Pyknosed Nuclei (%) (Fibroblast; [2]): 10% | Population Tubulin-Different-Phenotype (%) (Fibroblast; [2]): 16% | Total Cell Count (Fibroblast; [2]): 59 | Population Apoptotic (%) (Fibroblast; [3]): 50% | Population Fragmented Nuclei (%) (Fibroblast; [3]): 15% | Population Healthy Nuclei (%) (Fibroblast; [3]): 42% | Population Hoechst High Intensity Objects (%) (Fibroblast; [3]): 8% | Population Membrane Permeable-Phenotype (%) (Fibroblast; [3]): 23% | Population Mitochondria Different-Phenotype (%) (Fibroblast; [3]): 15% | Population Mitotic Cells (%) (Fibroblast; [3]): 50% | Population Normal (%) (Fibroblast; [3]): 91% | Population Pyknosed Nuclei (%) (Fibroblast; [3]): 42% | Population Tubulin-Different-Phenotype (%) (Fibroblast; [3]): 82% | Total Cell Count (Fibroblast; [3]): 134 | Population Apoptotic (%) (Fibroblast; [4]): 45% | Population Fragmented Nuclei (%) (Fibroblast; [4]): 9% | Population Healthy Nuclei (%) (Fibroblast; [4]): 60% | Population Hoechst High Intensity Objects (%) (Fibroblast; [4]): 9% | Population Membrane Permeable-Phenotype (%) (Fibroblast; [4]): 15% | Population Mitochondria Different-Phenotype (%) (Fibroblast; [4]): 84% | Population Mitotic Cells (%) (Fibroblast; [4]): 55% | Population Normal (%) (Fibroblast; [4]): 90% | Population Pyknosed Nuclei (%) (Fibroblast; [4]): 30% | Population Tubulin-Different-Phenotype (%) (Fibroblast; [4]): 97% | Total Cell Count (Fibroblast; [4]): 72 | Population Apoptotic (%) (Fibroblast; [5]): 47% | Population Fragmented Nuclei (%) (Fibroblast; [5]): 17% | Population Healthy Nuclei (%) (Fibroblast; [5]): 49% | Population Hoechst High Intensity Objects (%) (Fibroblast; [5]): 8% | Population Membrane Permeable-Phenotype (%) (Fibroblast; [5]): 34% | Population Mitochondria Different-Phenotype (%) (Fibroblast; [5]): 6% | Population Mitotic Cells (%) (Fibroblast; [5]): 52% | Population Normal (%) (Fibroblast; [5]): 91% | Population Pyknosed Nuclei (%) (Fibroblast; [5]): 33% | Population Tubulin-Different-Phenotype (%) (Fibroblast; [5]): 69% | Total Cell Count (Fibroblast; [5]): 180 | Population Apoptotic (%) (Fibroblast; [6]): 14% | Population Fragmented Nuclei (%) (Fibroblast; [6]): 3% | Population Healthy Nuclei (%) (Fibroblast; [6]): 86% | Population Hoechst High Intensity Objects (%) (Fibroblast; [6]): 4% | Population Membrane Permeable-Phenotype (%) (Fibroblast; [6]): 1% | Population Mitochondria Different-Phenotype (%) (Fibroblast; [6]): 8% | Population Mitotic Cells (%) (Fibroblast; [6]): 85% | Population Normal (%) (Fibroblast; [6]): 95% | Population Pyknosed Nuclei (%) (Fibroblast; [6]): 10% | Population Tubulin-Different-Phenotype (%) (Fibroblast; [6]): 7% | Total Cell Count (Fibroblast; [6]): 68 | Population Apoptotic (%) (Fibroblast; [7]): 45% | Population Fragmented Nuclei (%) (Fibroblast; [7]): 20% | Population Healthy Nuclei (%) (Fibroblast; [7]): 39% | Population Hoechst High Intensity Objects (%) (Fibroblast; [7]): 6% | Population Membrane Permeable-Phenotype (%) (Fibroblast; [7]): 36% | Population Mitochondria Different-Phenotype (%) (Fibroblast; [7]): 4% | Population Mitotic Cells (%) (Fibroblast; [7]): 54% | Population Normal (%) (Fibroblast; [7]): 93% | Population Pyknosed Nuclei (%) (Fibroblast; [7]): 39% | Population Tubulin-Different-Phenotype (%) (Fibroblast; [7]): 93% | Total Cell Count (Fibroblast; [7]): 119 | Population Apoptotic (%) (Fibroblast; [8]): 42% | Population Fragmented Nuclei (%) (Fibroblast; [8]): 9% | Population Healthy Nuclei (%) (Fibroblast; [8]): 67% | Population Membrane Permeable-Phenotype (%) (Fibroblast; [8]): 30% | Population Mitochondria Different-Phenotype (%) (Fibroblast; [8]): 71% | Population Mitotic Cells (%) (Fibroblast; [8]): 57% | Population Pyknosed Nuclei (%) (Fibroblast; [8]): 22% | Population Tubulin-Different-Phenotype (%) (Fibroblast; [8]): 95% | Total Cell Count (Fibroblast; [8]): 66 | Population Apoptotic (%) (Fibroblast; [9]): 57% | Population Fragmented Nuclei (%) (Fibroblast; [9]): 31% | Population Healthy Nuclei (%) (Fibroblast; [9]): 44% | Population Hoechst High Intensity Objects (%) (Fibroblast; [9]): 12% | Population Membrane Permeable-Phenotype (%) (Fibroblast; [9]): 26% | Population Mitochondria Different-Phenotype (%) (Fibroblast; [9]): 3% | Population Mitotic Cells (%) (Fibroblast; [9]): 42% | Population Normal (%) (Fibroblast; [9]): 87% | Population Pyknosed Nuclei (%) (Fibroblast; [9]): 24% | Population Tubulin-Different-Phenotype (%) (Fibroblast; [9]): 50% | Total Cell Count (Fibroblast; [9]): 166 | Population Apoptotic (%) (Fibroblast; [10]): 0% | Population Fragmented Nuclei (%) (Fibroblast; [10]): 28% | Population Healthy Nuclei (%) (Fibroblast; [10]): 69% | Population Hoechst High Intensity Objects (%) (Fibroblast; [10]): 8% | Population Membrane Permeable-Phenotype (%) (Fibroblast; [10]): 12% | Population Mitochondria Different-Phenotype (%) (Fibroblast; [10]): 5% | Population Mitotic Cells (%) (Fibroblast; [10]): 100% | Population Normal (%) (Fibroblast; [10]): 91% | Population Pyknosed Nuclei (%) (Fibroblast; [10]): 1% | Population Tubulin-Different-Phenotype (%) (Fibroblast; [10]): 57% | Total Cell Count (Fibroblast; [10]): 112 | Population Apoptotic (%) (Fibroblast; [11]): 41% | Population Fragmented Nuclei (%) (Fibroblast; [11]): 30% | Population Healthy Nuclei (%) (Fibroblast; [11]): 40% | Population Hoechst High Intensity Objects (%) (Fibroblast; [11]): 12% | Population Membrane Permeable-Phenotype (%) (Fibroblast; [11]): 28% | Population Mitochondria Different-Phenotype (%) (Fibroblast; [11]): 4% | Population Mitotic Cells (%) (Fibroblast; [11]): 58% | Population Normal (%) (Fibroblast; [11]): 87% | Population Pyknosed Nuclei (%) (Fibroblast; [11]): 28% | Population Tubulin-Different-Phenotype (%) (Fibroblast; [11]): 95% | Total Cell Count (Fibroblast; [11]): 126 | Population Apoptotic (%) (Fibroblast; [12]): 23% | Population Fragmented Nuclei (%) (Fibroblast; [12]): 45% | Population Healthy Nuclei (%) (Fibroblast; [12]): 45% | Population Hoechst High Intensity Objects (%) (Fibroblast; [12]): 34% | Population Membrane Permeable-Phenotype (%) (Fibroblast; [12]): 25% | Population Mitochondria Different-Phenotype (%) (Fibroblast; [12]): 1% | Population Mitotic Cells (%) (Fibroblast; [12]): 76% | Population Normal (%) (Fibroblast; [12]): 65% | Population Pyknosed Nuclei (%) (Fibroblast; [12]): 9% | Total Cell Count (Fibroblast; [12]): 214 | Growth Rate (U2OS; 0 h, replicate number 2, timepoint 0 hours): 0 | Growth Rate (U2OS; [13]): 0 | Growth Rate (U2OS; [14]): 0 | Growth Rate (U2OS; 12 h, replicate number 2, timepoint 12 hours): 1 | Growth Rate (U2OS; [15]): 0 | Growth Rate (U2OS; [16]): 0 | Growth Rate (HEK-293T; 0 h, replicate number 1, timepoint 0 hours): 0 | Growth Rate (HEK-293T; [13]): 0 | Growth Rate (HEK-293T; [14]): 0 | Growth Rate (HEK-293T; [15]): 0 | Growth Rate (HEK-293T; [16]): 0
